Test results published in ChEMBL document CHEMBL1155469, “Peptide nucleic acids conjugated to short basic peptides show improved pharmacokinetics and antisense activity in adipose tissue” (J Med Chem, 2010).
Calls of active or inactive are those of the source. No cut-off for these calls is given here.

Key:
BCL1 = assay: Inhibition of PTEN expression in mouse BCL1 cells after 62 hrs by Western blotting; type: functional, cell-based; details: BCL1, 62 h
Outline: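 BCL1 cells were grown in DMEM with 10% FBS at 37 °C, 5% CO2. Compound was delivered to 2×10^6 cells by electroporation (200 V, 1000 uF, 13 ohms), and cells were harvested 62 h later. Western blot of RIPA lysates used rabbit anti-PTEN and anti-CD40 (1:1000) with HRP secondary and ECL detection. PTEN was normalized to CD40. n=3, mean ± SD.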

Mus musculus [1] = assay: Toxicity in Balb/C mouse assessed as change in body weight at 25 mg/kg, ip administered thrice a week for 2 weeks measured 48 hrs after last dose; type: organism-based; parameters: dose 25 mg/kg, route intraperitoneal; details: in vivo
Outline: (§1)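 Male Balb/c mice, 6–8 wk, n=4/group, received compound i.p. in PBS (10 ul/g) 3x/wk for 2 wk. Body weight was monitored throughout. At 48 h after the last dose, mice were anesthetized with isoflurane and bled by cardiac puncture. Serum AST, ALT, BUN, bilirubin, glucose and triglycerides were compared with the saline group. ALT rise below 2x normal was counted as absent.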

Mus musculus [2] = assay: Toxicity in Balb/C mouse assessed as change in serum AST levels at 25 mg/kg, ip administered thrice a week for 2 weeks measured 48 hrs after last dose; type: organism-based; parameters: dose 25 mg/kg, route intraperitoneal; details: in vivo; outline: as §1
Mus musculus [3] = assay: Toxicity in Balb/C mouse assessed as change in serum ALT levels at 25 mg/kg, ip administered thrice a week for 2 weeks measured 48 hrs after last dose; type: organism-based; parameters: dose 25 mg/kg, route intraperitoneal; details: in vivo; outline: as §1
Mus musculus [4] = assay: Toxicity in Balb/C mouse assessed as change in blood urea nitrogen levels at 25 mg/kg, ip administered thrice a week for 2 weeks measured 48 hrs after last dose; type: organism-based; parameters: dose 25 mg/kg, route intraperitoneal; details: in vivo; outline: as §1
Mus musculus [5] = assay: Toxicity in Balb/C mouse assessed as change in serum bilirubin levels at 25 mg/kg, ip administered thrice a week for 2 weeks measured 48 hrs after last dose; type: organism-based; parameters: dose 25 mg/kg, route intraperitoneal; details: in vivo; outline: as §1
Mus musculus [6] = assay: Toxicity in Balb/C mouse assessed as change in serum glucose levels at 25 mg/kg, ip administered thrice a week for 2 weeks measured 48 hrs after last dose; type: organism-based; parameters: dose 25 mg/kg, route intraperitoneal; details: in vivo; outline: as §1
Mus musculus [7] = assay: Toxicity in Balb/C mouse assessed as change in serum triglyceride levels at 25 mg/kg, ip administered thrice a week for 2 weeks measured 48 hrs after last dose; type: organism-based; parameters: dose 25 mg/kg, route intraperitoneal; details: in vivo; outline: as §1
Mus musculus [8] = assay: Inhibition of PTEN expression in Balb/C mouse liver at 25 mg/kg, ip administered thrice a week for 2 weeks measured 48 hrs after last dose by Western blot analysis; type: functional, organism-based; parameters: dose 25 mg/kg
Outline: (§2)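 Male Balb/c mice, 6–8 wk, n=4/group, dosed i.p. in PBS 3x/wk for 2 wk and killed 48 h after the last dose. Tissue was homogenized in RIPA buffer with protease inhibitors, and protein was measured by Lowry assay. Lysates were run on 10% PAGE and blotted to PVDF. Blots were probed with rabbit anti-PTEN (1:1000) and HRP anti-rabbit (1:2500), with ECL detection.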

Mus musculus [9] = assay: Inhibition of PTEN expression in Balb/C mouse kidney at 25 mg/kg, ip administered thrice a week for 2 weeks measured 48 hrs after last dose by Western blot analysis; type: functional, organism-based; parameters: dose 25 mg/kg; outline: as §2
Mus musculus [10] = assay: Inhibition of PTEN expression in Balb/C mouse white adipose tissue assessed as reduction of full length transcript at 25 mg/kg, ip administered thrice a week for 2 weeks measured 48 hrs after last dose […]; type: functional, organism-based; parameters: dose 25 mg/kg
Mus musculus [11] = assay: Inhibition of PTEN expression in Balb/C mouse white adipose tissue assessed as upregulation of isoform lacking exon at 25 mg/kg, ip administered thrice a week for 2 weeks measured 48 hrs after last dose […]; type: functional, organism-based; parameters: dose 25 mg/kg
Mus musculus [12] = assay: Acute toxicity in Balb/C mouse assessed as change in body weight at 2.5 to 12.5 mg/kg, ip administered BID for 5 days measured 48 hrs after last dose; type: organism-based; parameters: dose 2.5-12.5 mg/kg, route intraperitoneal; details: in vivo
Outline: (§3)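 Male Balb/c mice aged 6–8 weeks, n=4 per group, dosed i.p. with compound suspended in PBS and filter sterilized, 10 ul/g body weight. Body weight tracked throughout the live phase. Under isoflurane anaesthesia, terminal cardiac-puncture bleed; serum taken for transaminases and other chemistries. Sacrifice by cervical dislocation 48 h after last dose, with liver and spleen weighed at necropsy. Kidneys examined by histopathology.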

Mus musculus [13] = assay: Acute toxicity in Balb/C mouse assessed as change in organ weight at 2.5 to 12.5 mg/kg, ip administered BID for 5 days measured 48 hrs after last dose; type: organism-based; parameters: dose 2.5-12.5 mg/kg, route intraperitoneal; details: in vivo; outline: as §3
Mus musculus [14] = assay: Acute toxicity in Balb/C mouse assessed as change in serum chemistry at 2.5 to 12.5 mg/kg, ip administered BID for 5 days measured 48 hrs after last dose; type: organism-based; parameters: dose 2.5-12.5 mg/kg, route intraperitoneal; details: in vivo; outline: as §3
Mus musculus [15] = assay: Inhibition of PTEN expression in Balb/C mouse kidney assessed as increase in mRNA levels at 2.5 to 12.5 mg/kg, ip administered BID for 5 days measured 48 hrs after last dose […]; type: functional, organism-based
Outline: (§4)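 Male Balb/c mice, n=4 per group, dosed i.p. in PBS and sacrificed 48 h after last dose. Liver, kidney and adipose tissue homogenised at once in 4 M guanidine isothiocyanate, 25 mM EDTA, 50 mM Tris-HCl pH 6. RNA purified on columns and run by fluorescence-based quantitative RT-PCR. Target transcript levels normalised to cyclophilin A and expressed relative to saline-treated controls.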

Mus musculus [16] = assay: Inhibition of PTEN expression in Balb/C mouse adipose tissue assessed as increase in mRNA levels at 2.5 to 12.5 mg/kg, ip administered BID for 5 days measured 48 hrs after last dose by […]; type: functional, organism-based; outline: as §4
Mus musculus [17] = assay: Inhibition of PTEN expression in Balb/C mouse liver assessed as increase in mRNA levels at 2.5 to 12.5 mg/kg, ip administered BID for 5 days measured 48 hrs after last dose […]; type: functional, organism-based; outline: as §4

Structure (SMILES) | IC50 (BCL1) | Activity (Mus musculus [1]) | Activity (Mus musculus [2]) | Activity (Mus musculus [3]) | Activity (Mus musculus [4]) | Activity (Mus musculus [5]) | Activity (Mus musculus [6]) | Activity (Mus musculus [7]) | Activity (Mus musculus [8]) | inhibition (Mus musculus [9]) | Activity (Mus musculus [10]) | Activity (Mus musculus [11]) | Activity (Mus musculus [12]) | Activity (Mus musculus [13]) | Activity (Mus musculus [14]) | Activity (Mus musculus [15]) | Activity (Mus musculus [16]) | Activity (Mus musculus [17])
COCCO[C@@H]1[C@H](OP(=O)(S)OC[C@H]2O[C@@H](n3cc(C)c(=O)[nH]c3=O)C[C@@H]2OP(=O)(S)OC[C@H]2O[C@@H](n3cnc4c(=O)[nH]c(N)nc43)[C@H](OCCOC)[C@@H]2OP(=O)(S)OC[C@H]2O[C@@H](n3ccc(N)nc3=O)[C@H](OCCOC)[C@@H]2OP(=O)(S)OC[C@H]2O[C@@H](n3cc(C)c(=O)[nH]c3=O)C[C@@H]2OP(=O)(S)OC[C@H]2O[C@@H](n3cnc4c(N)ncnc43)[C@H](O)[C@@H]2OP(=O)(S)OC[C@H]2O[C@@H](n3cnc4c(=O)[nH]c(N)nc43)[C@H](O)[C@@H]2OP(=O)(S)OC[C@H]2O[C@@H](n3ccc(N)nc3=O)[C@H](O)[C@@H]2OP(=O)(S)OC[C@H]2O[C@@H](n3ccc(N)nc3=O)[C@H](O)[C@@H]2OP(=O)(S)OC[C@H]2O[C@@H](n3cc(C)c(=O)[nH]c3=O)C[C@@H]2OP(=O)(S)OC[C@H]2O[C@@H](n3ccc(N)nc3=O)[C@H](O)[C@@H]2OP(=O)(S)OC[C@H]2O[C@@H](n3cc(C)c(=O)[nH]c3=O)C[C@@H]2OP(=O)(S)OC[C@H]2O[C@@H](n3cnc4c(=O)[nH]c(N)nc43)[C@H](O)[C@@H]2OP(=O)(S)OC[C@H]2O[C@@H](n3cnc4c(=O)[nH]c(N)nc43)[C@H](O)[C@@H]2OP(=O)(S)OC[C@H]2O[C@@H](n3cnc4c(N)ncnc43)[C@H](O)[C@@H]2OP(=O)(S)OC[C@H]2O[C@@H](n3cc(C)c(=O)[nH]c3=O)C[C@@H]2OP(=O)(S)OC[C@H]2O[C@@H](n3cc(C)c(=O)[nH]c3=O)C[C@@H]2OP(=O)(S)OC[C@H]2O[C@@H](n3cc(C)c(=O)[nH]c3=O)C[C@@H]2OP(=O)(S)OC[C@H]2O[C@@H](n3cnc4c(=O)[nH]c(N)nc43)[C@H](OCCOC)[C@@H]2OP(=O)(S)OC[C@H]2O[C@@H](n3cnc4c(N)ncnc43)[C@H](OCCOC)[C@@H]2O)[C@@H](CO)O[C@H]1n1ccc(N)nc1=O (stereo partly drawn) | 3.2 µM | Non-toxic | Non-toxic | Non-toxic | Non-toxic | Non-toxic | Non-toxic | Non-toxic | Active | inactive | Active | Active | – | – | – | – | – | –
Cc1cn(CC(=O)N(CCNC(=O)CN(CCNC(=O)[C@H](CCCNC(=N)N)N(CCNC(=O)[C@H](CCCNC(=N)N)NC(=O)[C@H](CCCCNC(=N)N)NC(=O)[C@H](Cc2ccccc2)NC(=O)[C@H](CCCCNC(=N)N)NC(=O)[C@H](CCCCNC(=N)N)NC(=O)[C@H](CCCCNC(=N)N)NC(=O)[C@H](C)NC(=O)[C@H](CCCNC(=N)N)NC(=O)[C@H](CCCCNC(=N)N)NC(=O)[C@H](Cc2ccccc2)NC(=O)[C@H](C)NC(=O)[C@H](CCCNC(=N)N)NC(=O)[C@H](CCCCNC(=N)N)NC(=O)CN)C(=O)Cn2cc(C)c(=O)[nH]c2=O)C(=O)Cn2ccc(N)nc2=O)CC(=O)NCCN(CC(=O)NCCN(CC(=O)NCCN(CC(=O)NCCN(CC(=O)NCCN(CC(=O)NCCN(CC(=O)NCCN(CC(=O)NCCN(CC(=O)NCCN(CC(=O)NCCN(CC(=O)NCCN(CC(=O)NCCN(CC(=O)NCCN(CC(=O)N[C@@H](CCCCN)C(N)=O)C(=O)Cn2cnc3c(N)ncnc32)C(=O)Cn2ccc(N)nc2=O)C(=O)Cn2cnc3c(N)ncnc32)C(=O)Cn2cc(C)c(=O)[nH]c2=O)C(=O)Cn2ccc(N)nc2=O)C(=O)Cn2cc(C)c(=O)[nH]c2=O)C(=O)Cn2cnc3c(N)ncnc32)C(=O)Cn2ccc(N)nc2=O)C(=O)Cn2cnc3c(N)ncnc32)C(=O)Cn2ccc(N)nc2=O)C(=O)Cn2cnc3c(=O)[nH]c(N)nc32)C(=O)Cn2cnc3c(N)ncnc32)C(=O)Cn2ccc(N)nc2=O)c(=O)[nH]c1=O | – | – | – | – | – | – | – | – | – | – | – | – | Non-toxic | Non-toxic | Non-toxic | inactive | inactive | inactive
